Rows were chosen to be rich in hits. Some 1.4% of all compounds tested hit in one or more screens of this group.
hK5 inh: human KLK5 protease inhibitors, primary screen, biochemical, 1536-well; Kallikrein-5 (Homo sapiens), Q9Y337; recombinant hK5, fluorogenic AMC substrate cleavage; inhibition, % at 5 µM; 210,000 tested, 0.59% active;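 active = inhibition of 40% or more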
FXIIa inh: human FXIIa protease inhibitors, primary screen, biochemical, 1536-well; Coagulation factor XII (Homo sapiens), P00748; purified FXIIa, Boc-QGR-AMC fluorogenic substrate, 2 h; inhibition, % at 5 µM; 220,000 tested, 0.3% active; in the data active = inhibition above about 40%
Calpain2 inh: inhibitors of pig calpain II, primary screen, biochemical, fluorogenic peptide substrate, 1536-well; 220,000 tested, 0.37% active; inhibition, % at 16 µM; purified calpain II, 30 min;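 active = inhibition above about 50%, limit read from the data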
FXIa inh: human FXIa protease inhibitors, primary screen, biochemical, 1536-well | purified FXIa, Boc-Glu-Ala-Arg-AMC fluorogenic substrate | inhibition, % at 5 µM | 220,000 tested, 0.14% active | AID 798, 2007;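 active = inhibition of at least 40%; inactive = inhibition below 40%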;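 note: fluorescence of freed AMC excited at 355 nm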
Target sequence (P03951 19-387 limits assumed): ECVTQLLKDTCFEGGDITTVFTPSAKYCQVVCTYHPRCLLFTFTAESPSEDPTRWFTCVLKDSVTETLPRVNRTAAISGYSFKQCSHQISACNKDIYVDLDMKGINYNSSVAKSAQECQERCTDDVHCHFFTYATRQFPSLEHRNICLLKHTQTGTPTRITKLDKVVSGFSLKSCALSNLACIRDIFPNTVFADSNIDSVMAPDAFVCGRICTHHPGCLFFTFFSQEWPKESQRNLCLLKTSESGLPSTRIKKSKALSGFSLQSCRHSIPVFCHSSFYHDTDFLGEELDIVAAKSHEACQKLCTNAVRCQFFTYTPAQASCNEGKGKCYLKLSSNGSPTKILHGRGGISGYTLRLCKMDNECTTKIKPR
Target sequence (P03951 388-625 limits assumed): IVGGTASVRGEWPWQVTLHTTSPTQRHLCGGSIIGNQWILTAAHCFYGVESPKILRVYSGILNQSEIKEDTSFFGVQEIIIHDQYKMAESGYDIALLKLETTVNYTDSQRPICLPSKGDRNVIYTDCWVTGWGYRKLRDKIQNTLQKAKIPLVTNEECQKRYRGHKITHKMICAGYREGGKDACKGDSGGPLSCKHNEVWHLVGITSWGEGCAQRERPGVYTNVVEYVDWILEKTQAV
Thrombin inh: human alpha-thrombin inhibitors, primary screen, counter-screen for coagulation protease inhibitor project, biochemical, 1536-well, fluorogenic AMC substrate; Prothrombin (Homo sapiens), P00734; Boc-VPR-AMC fluorogenic substrate cleavage; inhibition, % at 5 µM; 220,000 tested, 0.26% active;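 active = inhibition at or above 40%; inactive = inhibition below 40%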
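Material: human alpha-thrombin protein; Also added: Boc-VPR-AMC substrate, 15 µM final; Timing: enzyme reaction carried out at room temperature; Signal: fluorescence, ex 355 nm, em 460 nm; Measure: % inhibition of thrombin; Controls: enzyme without compound as high, wells lacking enzyme as low.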
Each line names hits and unclear results; the compound was inactive in the other large screens.

CC(C)(C)c1ccc(C(=O)N2CCCN(c3ccc([N+](=O)[O-])cn3)CC2)cc1	none
CCCn1c(SCC(=O)c2ccc3c(c2)NC(=O)CO3)nc2ccccc21	none
CN(c1ccccc1)S(=O)(=O)c1ccc(NC(=S)NC(=O)c2ccccc2)cc1	FXIIa inh 95
CC1CN(Cc2c(O)ccc3c2oc(=O)c2ccccc23)CC(C)O1 (stereo unspecified)	Calpain2 inh 80.2
COc1ccc(/C=c2\s/c(=C\C(=O)C(C)(C)C)[nH]c2=O)cc1O	none
O=C(NC(=S)Nn1cnnc1)c1ccccc1Cl	hK5 inh 48, Thrombin inh 45
Cn1c(NC(=O)/C=C\c2ccccc2)cc(=O)n(C)c1=O	Calpain2 inh 64
CC(O)[C@H]1CNC(=O)C(=O)N1CCCCC1CCCCC1 (stereo partly specified)	none
Cc1[nH]c(=O)[nH]c(=O)c1/C=N/NC(=O)[C@@H](NC(=O)OC(C)(C)C)C(C)C	none
Cc1cccc(Nc2nc(N)nc(CCl)n2)c1	Thrombin inh 49
Cc1cccc(C(=O)Nc2sc(C)c(-c3ccccc3)c2C#N)c1	hK5 inh 56, Thrombin inh 53
Cn1c(=O)c2c(nc(N3CCN(c4ccc([N+](=O)[O-])cc4)CC3)n2C)n(C)c1=O	none
NS(=O)(=O)c1ccc(NNC(=O)c2sccc2Cl)cc1	FXIIa inh 40.5
COc1ccc(NC2=C3CC(C)CC=C3N(c3ccc(OC)cc3)C2=O)cc1 (stereo unspecified)	none
O=C(NNC(=O)c1cc(OCC(F)(F)F)ccc1OCC(F)(F)F)c1cccc(C(F)(F)F)c1	Calpain2 inh 92
COc1ccccc1-c1nnc(SCC(=O)Nc2c(Cl)cccc2Cl)o1	none
Cc1ccc(NCC(=O)N/N=C/c2cccc(Oc3ccccc3)c2)cc1	none
C/C(CC(=O)Nc1cccc(C(F)(F)F)c1)=N/NC(=O)C(=O)NCCO	none
CC(C)(C)C1CCC(OCC(O)CN2CCN(Cc3ccccc3)CC2)CC1 (stereo unspecified)	none
CCNc1nn2ccccc2c1/C=C(\C#N)C(=O)OCC	none
Cc1cccc(N2N=C(C(=O)N3CC(=O)Nc4ccccc43)CCC2=O)c1	FXIIa inh 44
Cn1c(=O)c2c3c(sc2n2c(SCC(N)=O)nnc12)CC(C(C)(C)C)CC3 (stereo unspecified)	Calpain2 inh 66.5
Cc1[nH][nH]c(=O)c1C(c1cc([N+](=O)[O-])ccc1O)c1c(C)[nH][nH]c1=O	hK5 inh 57.3
O=C1CC(N2CCN(Cc3ccc(Cl)cc3)CC2)C(=O)N1CCc1ccccc1 (stereo unspecified)	FXIIa inh 41
Cc1ccccc1-n1cc(-c2ccc(Br)cc2)nc1SCC(N)=O	hK5 inh 46
CCn1c(SCC(=O)N2CCN(c3ccccc3)CC2)nnc1-c1cc2cc(Cl)ccc2o1	FXIIa inh 47
Cc1c(C)n(CCC#N)c2ccccc12	FXIIa inh 42.8
O=S(=O)(c1ccc(N2CCOCC2)nc1)N(Cc1ccccn1)Cc1ccccn1	none
CCN1C(=O)S/C(=C/c2ccc(Sc3nc4ccccc4[nH]3)o2)C1=O	none
CCCC(C)C(=O)Nc1ccc(F)c(Cl)c1 (stereo unspecified)	Thrombin inh 62
O=C(O)c1ccc(NCc2nc3ccccc3n2Cc2ccccc2)cc1	FXIIa inh 101.4
Nc1cc(=O)[nH]c(N2CCN(c3ccccc3)CC2)n1	none
O=C(Nc1nc(COc2ccccc2)cs1)C12CC3CC(CC(C3)C1)C2	Calpain2 inh 58.3
O=C(CC1(O)C(=O)Nc2ccc(Br)cc21)c1ccc2c(c1)OCO2 (stereo unspecified)	Thrombin inh 50
COc1ccc(-c2[nH]nc3c2C(c2ccsc2)C(C#N)=C(N)O3)cc1 (stereo unspecified)	hK5 inh 81
CCOCCCNC(=O)c1cccs1	hK5 inh 42
COc1ccc(CNc2oc(COc3ccc(Cl)cc3)nc2C#N)cc1	Calpain2 inh 53.8
CC(=O)NC(CC(=O)NC1CCCCCC1)c1ccccc1 (stereo unspecified)	none
CCn1c(C(C)NC(=O)c2cccs2)nc2ccccc21 (stereo unspecified)	none
NC(=O)Cc1ccc(Nc2nnc(-c3ccc(O)cc3)c3ccccc23)cc1	none
COc1ccc(S(=O)(=O)N2CCOCC2)cc1NC(=O)COC(=O)c1ccc(C)s1	Thrombin inh 73
COc1cc(C(=O)Nc2nc(-c3cccs3)cs2)cc(OC)c1OC	Thrombin inh 73
Cc1ccsc1/C=C1\SC(N2CC(C)OC(C)C2)=NC1=O (stereo unspecified)	none
Cc1ccc2c(c1)C(O)(CC(=O)c1ccc3c(c1)OCO3)C(=O)N2 (stereo unspecified)	none
NS(=O)(=O)c1cccc(NC(=O)CN2CCC(Cc3ccccc3)CC2)c1	Calpain2 inh 78.3
OCC1CCCC(n2cnc3c(=S)nc[nH]c32)O1 (stereo unspecified)	none
C(=N\Nc1nc(-c2ccccc2)cs1)/c1cccnc1	none
CCc1ccc(NC(=O)c2ccc3ncsc3c2)cc1	hK5 inh 40.0
COc1ccc(NC(=O)Cn2cc(C(=O)c3ccco3)c3ccccc32)cc1	none
CC1CCC2(CC1)NC(=S)N(C(C)(C)C)N2 (stereo unspecified)	hK5 inh 42
Clc1ccc(-n2cc(COCc3ccccc3)nn2)cc1	hK5 inh 46
Cc1nnc(SCCn2c(Br)nc3c2c(=O)[nH]c(=O)n3C)s1	FXIa inh 44
O=C(CO/N=C/c1ccccc1O)N1CCc2ccccc21	hK5 inh 45
O=C(NCc1ccco1)c1ccc(C(=O)NCc2ccco2)s1	none
CCOC(=O)CN1C(=O)COc2ccc(Cl)cc21	none
COC(=O)c1ccc(NCC(=O)Nc2cc(C)cc(C)c2)cc1	FXIIa inh 57
COc1cc(NC(=O)SC2=NCCS2)cc(OC)c1	none
CC(=O)Nc1ccc(NC(=O)Cc2ccc(S(=O)(=O)N3CCCCC3)s2)cc1	Calpain2 inh 77
CN(C)/C=C(\C#N)C(=O)Nc1ccc(O)cc1F	none
Cn1c(NCc2ccccc2)nc2c1c(=O)n(Cc1ccccc1)c(=O)n2C	Calpain2 inh 62
O=C(COC(=O)c1cc(=O)[nH]c2ccccc12)Nc1cccc(S(=O)(=O)N2CCOCC2)c1	none
O=C(NNc1ccc(Cl)cc1)c1sccc1Cl	none
CC(=O)Nc1ccc(S(=O)(=O)NCCNc2ccccc2[N+](=O)[O-])cc1	FXIIa inh 99
COCCCNC(=O)/C(=C\c1cccn1C)NC(=O)c1cccs1	Thrombin inh 50
Cc1ccc(NS(=O)(=O)c2ccc(OCC(=O)NCC3CCCO3)cc2)cc1 (stereo unspecified)	none (no result: hK5 inh)
O=C(NCCCCNC(=O)C(F)(F)F)C(F)(F)F	none
O=c1[nH]c2ccccc2nc1-c1ccccc1	hK5 inh 111.9
COC(=O)CN1C(=O)C(O)(CC(=O)c2ccc(Cl)cc2)c2ccccc21 (stereo unspecified)	Thrombin inh 41
Cc1cc(C)c[n+](-c2[nH]c(=O)sc2/C=N/N=C(\N)[S-])c1	none
O=C(c1cccc(N2C(=O)C3CC=CCC3C2=O)c1)N1CCCc2ccccc21 (stereo unspecified)	none
